A selection: hits, their analogues and other compounds. The true share with any hit is near 5.8%.
T cruzi growth-1: inhibitors of T. cruzi proliferation; 77,000 tested, 5.9% active; inhibition, % at 8.34 µM; T. cruzi beta-gal in NIH3T3, GalScreen luminescence, 90 h; AID 624255;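 active = mean inhibition above about 93%, with at least 55% of replicates each passing it, limit read from the data, passing the limit was not always enough; inconclusive = only one of those two conditions holds; inactive = neither condition holds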
Pf Dd2 growth: inhibitors of Plasmodium falciparum Dd2 growth; AID 1159554; 94,000 tested, 2.3% active; P. falciparum Dd2 growth, SYBR Green, 72 h; hits give low values; activity change, % at 10 µM; in the data active = activity change below about -80%; inconclusive = no clear call, values can overlap the other calls
IDH1 R132H inh: inhibitors of human IDH1 R132H; IDH1 R132H reductase, diaphorase/resazurin fluorescence, 60 min; inhibition, % at 10 µM; 70,000 tested, 0.18% active; AID 624101; in the data active = inhibition above about 34%; inconclusive = no clear call, values can overlap the other calls; inactive = below about 11%;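 note: 0% = DMSO and 100% = no enzyme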
Target sequence (O75874 whole entry R132H): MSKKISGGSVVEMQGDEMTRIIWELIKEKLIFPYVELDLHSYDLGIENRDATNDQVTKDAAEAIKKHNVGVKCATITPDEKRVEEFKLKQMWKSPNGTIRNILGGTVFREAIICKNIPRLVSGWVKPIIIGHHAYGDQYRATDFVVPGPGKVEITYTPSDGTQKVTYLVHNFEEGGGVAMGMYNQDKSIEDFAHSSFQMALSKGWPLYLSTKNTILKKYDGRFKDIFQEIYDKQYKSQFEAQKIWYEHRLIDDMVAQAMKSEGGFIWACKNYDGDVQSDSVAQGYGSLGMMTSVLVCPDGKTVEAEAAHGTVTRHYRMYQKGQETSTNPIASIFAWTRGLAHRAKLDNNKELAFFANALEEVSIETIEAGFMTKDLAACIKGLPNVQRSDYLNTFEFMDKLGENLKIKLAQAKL
KDM4C inh: blocks human GASC-1 (KDM4C) demethylase activity. Q9H3R0. GST-KDM4C 2-372, H3K9me3 peptide, LANCE TR-FRET. inhibition, % at 12.5 µM. 96,000 tested, 0.15% active. AID 720574;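 active = mean replicate inhibition above about 25%, with at least 55% of replicates also reaching it, limit read from the data, passing the limit was not always enough; inconclusive = only one of those two conditions met; inactive = neither condition met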
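material = GST-tagged GASC-1 (JMJD2C) catalytic fragment, aa 2-372 | amount = enzyme final amount 10 nM | medium = HEPES buffer, pH 7.5, plus ascorbate | also added = H3K9me3 peptide substrate, Fe(II), 2-oxoglutarate | dosing = single dose | times = 30 min demethylation and 1 h detection at room temperature | detection = LANCE TR-FRET | read-out basis = Fall in 671/618 emission ratio as inhibition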
T cruzi growth-2: inhibitors of T. cruzi proliferation. shares compounds with T cruzi growth-1. T. cruzi beta-gal in NIH3T3, GalScreen luminescence, 90 h. inhibition, % at 8.35 µM. 5,600 tested, 72% active. AID 651739;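 active = mean replicate inhibition above about 95% and at least 55% of replicates individually reaching it, limit read from the data; inconclusive = only one of the two criteria is met; inactive = neither criterion is met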
T cruzi growth-3: inhibitors of T. cruzi proliferation; AID 651740; inhibition, % at 2.09 µM; shares compounds with T cruzi growth-1; 5,600 tested, 21% active; T. cruzi beta-gal in NIH3T3, GalScreen luminescence, 90 h;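 active = mean inhibition above about 95%, with at least 55% of replicates also reaching it, limit read from the data; inconclusive = meets just one of the two conditions; inactive = meets neither condition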;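 note: plate controls were neutral control median for no effect and positive control median for full effect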
NIH3T3 tox: kills mouse NIH/3T3 fibroblasts; cytotoxicity (signal decrease), % at 8.35 µM; 5,600 tested, 14% active; shares compounds with T cruzi growth-1; NIH/3T3 viability, CellTiter-Glo ATP luminescence, 90 h;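 active = mean signal decrease across replicates above about 35% based on untreated-well scatter, with enough replicates individually passing, limit read from the data; inconclusive = no rule stated though some were filed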;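 note: 0% = median of neutral control wells and 100% = median of positive control wells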
NIH3T3 tox 2: cytotoxicity in mouse NIH/3T3 fibroblasts; NIH/3T3 viability, CellTiter-Glo ATP luminescence, 90 h; inhibition, % at 24.9 µM; AID 651744; 5,600 tested, 56% active; shares compounds with T cruzi growth-1;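 active = mean loss of cell viability signal at or above a set limit, and enough replicates individually reaching it; inconclusive = meets only the mean limit or only the replicate share; inactive = meets neither condition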;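 note: 0% = median of neutral control wells and 100% = median of positive control wells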
Starred values were filed as active, the others as inactive; ? = inconclusive; . = no result given.

SMILES | T cruzi growth-1 | Pf Dd2 growth | IDH1 R132H inh | KDM4C inh | T cruzi growth-2 | T cruzi growth-3 | NIH3T3 tox | NIH3T3 tox 2
COc1ccc(S(=O)(=O)N(C)C[C@H]2Oc3cc(C#CC4CC4)ccc3S(=O)(=O)N([C@@H](C)CO)C[C@H]2C)cc1 | 110* | -60 | . | -1 | 109* | ? | -8 | 57*
O=S(=O)(N[C@H]1CC[C@H](CCn2cc(-c3ccc(F)cc3)nn2)O[C@@H]1CO)c1ccccc1F | -3 | -32 | 0 | 1 | . | . | . | .
C[C@H]1CN([C@@H](C)CO)S(=O)(=O)c2ccc(-c3ccc(F)cc3)cc2O[C@@H]1CN(C)C(=O)C1CCCCC1 | 99* | -15 | . | -2 | 95* | 69 | 10 | 53*
C[C@H](CO)N1C[C@H](C)[C@H](CN(C)S(=O)(=O)c2cccs2)OCCCC[C@H](C)Oc2ccc(NS(=O)(=O)c3ccc(Cl)cc3)cc2C1=O | 104* | -51 | 0 | -1 | 102* | 84 | -9 | 5
C[C@@H]1CCCCO[C@H](CN(C)Cc2ccc(Cl)c(Cl)c2)[C@@H](C)CN([C@@H](C)CO)C(=O)c2cc(NC(=O)Nc3cccc4ccccc34)ccc2O1 | 125* | -90* | . | 0 | 101* | 116* | 18 | -3
Cc1cc(C)c(NC(=O)CN(c2cccc([N+](=O)[O-])c2)S(C)(=O)=O)c(C)c1 | . | . | 0 | . | . | . | . | .
COc1ccc(C#Cc2cnc3c(c2)C(=O)N([C@H](C)CO)C[C@H](C)[C@H](CN(C)S(=O)(=O)c2ccccc2)O3)cc1OC | 30 | -76 | 0 | -1 | . | . | . | .
C[C@H](CO)N1C[C@H](C)[C@H](CN(C)Cc2ccc3c(c2)OCO3)OCCCC[C@H](C)Oc2ccc(NC(=O)Nc3ccc(C(F)(F)F)cc3)cc2C1=O | ? | -71 | . | 0 | 104* | 113* | 124* | 104*
O=C(NCC[C@H]1CC[C@H](NS(=O)(=O)Cc2ccccc2)[C@@H](CO)O1)C1CCOCC1 | 58 | 6 | 0 | 0 | . | . | . | .
C[C@H]1CN([C@@H](C)CO)C(=O)Cc2cc(NC(=O)Nc3ccccc3)ccc2O[C@@H]1CN(C)Cc1ccc2c(c1)OCO2 | 48 | -32 | -1 | 3 | . | . | . | .
CN(C)CC(=O)Nc1ccc2c(c1)[C@@H]1C[C@H](CC(=O)N3CCc4ccccc4C3)O[C@H](CO)[C@@H]1O2 | 3 | -7 | -2 | 3 | . | . | . | .
CO[C@@H]1CN(C)C(=O)c2cc(NC(=O)Nc3ccc(Cl)c(Cl)c3)ccc2OC[C@H](C)NC[C@H]1C | -61 | -77 | . | -2 | . | . | . | .
N#C[C@@H]1[C@H](c2ccc(C#Cc3ccccc3F)cc2)[C@H](CO)N1C(=O)C1CC1 | 100* | -53 | . | -1 | 102* | 110* | 23 | 44*
Cc1ccc(S(=O)(=O)Nc2ccc3c(c2)C(=O)N([C@H](C)CO)C[C@H](C)[C@@H](CN(C)C(=O)Nc2ccc(C(F)(F)F)cc2)OCCCC[C@H](C)O3)cc1 | 109* | -50 | . | 1 | 105* | 113* | 4 | 11
C[C@@H](O)C#Cc1ccc([C@H]2[C@@H](CO)N3CCCCN(C(=O)c4ccc(F)cc4)C[C@@H]23)cc1 | 103* | 4 | . | 0 | 46 | 30 | -14 | 14
CCN1[C@H](C(=O)OC)[C@@H](CO)[C@@H]2Cn3c(ccc(C4=CCCCC4)c3=O)[C@@H]21 | 103* | -8 | . | 2 | 56 | -8 | 14 | 13
C[C@H](CO)N1C[C@H](C)[C@@H](CN(C)Cc2ccncc2)Oc2cc(C3=CCCCC3)ccc2S1(=O)=O | 115* | -71 | . | 0 | 103* | 102* | 52* | 105*
COCC#Cc1ccc2c(c1)O[C@@H](CN(C)C(=O)c1ccccc1F)[C@H](C)CN([C@@H](C)CO)S2(=O)=O | 33 | -44 | 0 | -1 | . | . | . | .
C[C@@H]1CN([C@@H](C)CO)C(=O)CCCn2nncc2CO[C@@H]1CN(C)Cc1ccc(C(=O)O)cc1 | . | 14 | . | 0 | . | . | . | .
C[C@@H]1CCCCO[C@@H](CN(C)C(=O)Nc2ccc(F)cc2)[C@H](C)CN([C@@H](C)CO)C(=O)c2cc(NC(=O)Nc3ccc(C(F)(F)F)cc3)ccc2O1 | 95* | 17 | . | 0 | 105* | 104* | -7 | -31
O=S(=O)(c1ccc(F)cc1)N1CCCCN2[C@H](CO)[C@@H](c3ccc(C#CC4CCCC4)cc3)[C@@H]2C1 | 67 | 10 | . | . | . | . | . | .
O=C(C1CCCC1)N1CC[C@@H]2[C@@H](CO)Nc3ccc(-c4cccc(F)c4)cc3[C@@H]21 | . | -38 | . | 2 | . | . | . | .
C[C@H](CO)N1C[C@H](C)[C@H](CN(C)S(=O)(=O)c2ccccc2)Oc2ncc(C#Cc3cccc(F)c3)cc2C1=O | 50 | -31 | 1 | -3 | . | . | . | .
COc1ccc(C#Cc2ccc3c(c2)[C@H]2[C@H](CCN2C(=O)C2CCC2)[C@H](CO)N3)cc1 | . | ? | . | -5 | . | . | . | .
C[C@@H]1CCCCO[C@@H](CN(C)S(=O)(=O)c2ccc(Cl)cc2)[C@H](C)CN([C@@H](C)CO)C(=O)c2cc(NS(=O)(=O)c3ccc(Cl)cc3)ccc2O1 | 61 | 1 | . | -1 | . | . | . | .
CCCC#Cc1ccc2c(c1)O[C@H](CN(C)S(=O)(=O)c1cccc(F)c1)[C@H](C)CN([C@@H](C)CO)S2(=O)=O | 124* | -68 | 1 | -1 | 96* | 99* | 43* | 76*
CC(C)(O)C#Cc1ccc([C@@H]2[C@@H](CO)N3CCCCN(C(=O)c4cccc(F)c4)C[C@@H]23)cc1 | 113* | 27 | . | -1 | 52 | 14 | -8 | 8
C[C@@H]1CN([C@@H](C)CO)C(=O)Cc2cc(NS(=O)(=O)c3ccc(Cl)cc3)ccc2O[C@H]1CN(C)Cc1ccc2c(c1)OCO2 | 78 | -13 | 0 | 1 | . | . | . | .
N#Cc1ccc(-c2ccc([C@@H]3[C@H]4CN(S(=O)(=O)c5ccccc5)CCCCN4[C@H]3CO)cc2)cc1 | 101* | -12 | . | -1 | 103* | 46 | 23 | 29*
COc1ccc(NC(=O)N(C)C[C@@H]2Oc3ncc(C#Cc4ccc(C(F)(F)F)cc4)cc3C(=O)N([C@H](C)CO)C[C@@H]2C)cc1 | 108* | -73 | -1 | -1 | 101* | ? | 10 | 104*

Screening data from PubChem BioAssay.
